Data on five molecules can be found in PMC2860721 (Journal of medicinal chemistry, 2010).

Molecules are shown by their SMILES. pEC50, pIC50: −log10 of the molar value. In brackets after ≈: the same amount, converted by molar mass.

Experiment [1] concerns HIV. The settings on record: cited from earlier work.
The test system of experiment [2] is HIV. The settings on record: cited from earlier work. The source holds these as a separate data set.
Another experiment concerns mock-infected MT-2 cells. The experiment in a line: Compound toxicity by XTT in mock-infected MT-2 cells. Format: cell-based. The settings on record: Homo sapiens, MT2, read-out: IC50 (concentration that inhibits mock-infected cell growth by 50%). Background: Tetrazolium dyes change colour on reduction, which living cells bring about.
The next experiment relates to HIV-1NL4-3. Kind of experiment: HIV-1NL4-3 replication inhibition assay in MT-4 lymphocytes. The experiment is classed as cell-based. The following applies: HIV-1NL4-3 infected MT-4 lymphocytes. Put shortly: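 MT-4 cells infected with HIV-1 NL4-3 or NL4-3 variants at MOI 0.01. Culture supernatants collected on day 4 post-infection. Viral replication read out by p24 antigen capture ELISA.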

On to `C=C(C)C1CCC2(C(=O)O)CCC3(C)C(CCC4C5(C)CCC(OC(=O)C(C)(C)CC(=O)O)C(C)(C)C5CCC43C)C12` (centres unmarked) [3-O-(2′,2′-dimethylsuccinyl) BA], for which the pEC50 – broadly, −log10 of the EC50, conventionally taken in molar units – in the experiment on HIV [1] was 5.57. As to `CC1(C)C=C2[C@H]3CC[C@@H]4[C@@]5(C)CCC(=O)C(C)(C)[C@@H]5CC[C@@]4(C)[C@]3(C)CC[C@@]2(C(=O)O)CC1` [Compound 3, moronic acid], the “EC50 (anti-HIV activity)” value in the experiment with HIV [2] is 0.1 µg/mL (≈ 0.22 µM). Consider `C=C(C)[C@@H]1CC[C@]2(C(=O)O)CC[C@]3(C)[C@H](CC[C@@H]4[C@@]5(C)CC[C@H](OC(=O)C[C@H](C)C(=O)O)C(C)(C)[C@@H]5CC[C@]43C)[C@@H]12` [Compound 10, 3β-O-(3′S-Methylsuccinyl)-betulinic acid], for which, in the experiment with mock-infected MT-2 cells, the pIC50 was 4.48.

For the molecule `C=C(C)[C@@H]1CC[C@]2(C(=O)O)CC[C@]3(C)[C@H](CC[C@@H]4[C@@]5(C)CC[C@H](OC(=O)C[C@](C)(CC)C(=O)O)C(C)(C)[C@@H]5CC[C@]43C)[C@@H]12` [Compound 12a, 3β-O-(3′S-Ethylmethylsuccinyl)-betulinic acid], in the experiment with HIV-1NL4-3, the antiviral activity entry is “active”. Same read-out and setting: with `C=C(C)[C@@H]1CC[C@]2(C(=O)O)CC[C@]3(C)[C@H](CC[C@@H]4[C@@]5(C)CC[C@H](OC(=O)C[C@@](C)(CC)C(=O)O)C(C)(C)[C@@H]5CC[C@]43C)[C@@H]12` [Compound 12b, 3β-O-(3′R-Ethylmethylsuccinyl)-betulinic acid] the entry was “no antiviral activity”.
